Results from different studies.
Protocols differ between the studies behind these lines.
Target: Vascular endothelial growth factor receptor 3 (FLT4, Homo sapiens, UniProt P35916)

O=C(O)[C@H]1[C@H](Cn2nnc3ccccc3c2=O)CC[C@@H]1C(=O)c1ccc(OCCC2CCOCC2)cc1  remaining binding (cell-free assay; competition with immobilised ligand; 1 µM): 81%
CNC(=O)c1cc(Oc2ccc(NC(=O)Nc3ccc(Cl)c(C(F)(F)F)c3)cc2)ccn1  remaining signal (cell-free assay; 0.5 µM): 43%
Cc1cc(NC(=O)c2cccc3cc(-c4cccc5[nH]nc(N)c45)ccc23)ccc1F  activity vs control (enzyme activity; inhibitor; 0.1 µM): 1%
COc1cc2ncnc(Nc3ccc(Oc4ccccc4)c(C)c3C)c2cc1OC  inhibition (enzyme activity; inhibitor; 1 µM): 12%
O=C(Nc1cnn(-c2csc(C(=O)NC3COC3)c2)c1)Nc1c(F)cccc1Cl  remaining activity (enzyme activity; inhibitor; 5 µM): 86.2%
N#CC1(c2ccccn2)CCN(Cc2cc(C(=O)N3CCCC3)c(=O)n3ccccc23)CC1  remaining binding (cell-free assay; competition with immobilised ligand; 1 µM): 86%
COc1cc2c(Nc3ccc(Br)cc3F)ncnc2cc1OCC1CCN(C)CC1  remaining signal (cell-free assay; 0.5 µM): 16.1%
Cc1ccc(C(=O)Nc2ccc(CN3CCN(C)CC3)c(C(F)(F)F)c2)cc1C#Cc1cnc2cccnn12  remaining signal (cell-free assay; 23.5 nM): 35%
CCCCN(CCCC)C(=O)CN1C[C@H](c2cc(OC)c3c(c2)OCO3)[C@@H](C(=O)O)[C@@H]1CC(C)(C)CCC  remaining binding (cell-free assay; competition with immobilised ligand; 1 µM): 100%
CNC(=O)c1cc2c(Oc3ccc(NC(=O)C4(C(=O)Nc5ccc(F)cc5)CC4)cc3)ccnc2cc1OC  inhibition (enzyme activity; inhibitor; radiometric; 1 µM): 102%
Cc1cnc(NC2CCOCC2)nc1-n1cnc(C(=O)NC(CN)c2cc(F)cc(Cl)c2)c1 (centres unmarked)  remaining activity (enzyme activity; inhibitor; radiometric; 1 µM): 107%
Clc1ccc(Nc2nnc(Cc3ccncc3)c3ccccc23)cc1  remaining signal (cell-free assay; 0.5 µM): 62.8%
CCCOc1ccc(OC)c(F)c1C(=O)c1ccc(C(=O)N[C@@H]2CNC[C@H]2NC(=O)c2ccc3[nH]ncc3c2)cc1  remaining activity (enzyme activity; inhibitor; 10 µM): 8%
CCN(CC)c1ccc(C2=NNC(=O)CC2C)cc1[N+](=O)[O-] (centres unmarked)  remaining activity (enzyme activity; inhibitor; 10 µM): 111%
CC(C)(O)c1cncc(-c2nc3ccc(F)cc3n2C2CC2)c1  remaining binding (cell-free assay; competition with immobilised ligand; 1 µM): 100%
CC/C(=N\NC(=O)NCc1cccc(O)c1)c1ccc(O)c(C)c1O  inhibition (enzyme activity; inhibitor; 0.1 µM): 6.1%
O=C(Nc1cccnn1)N1CCC(=Cc2cccc(Oc3ccc(C(F)(F)F)cn3)c2)CC1  remaining binding (cell-free assay; competition with immobilised ligand; 1 µM): 80%
COc1ccc(COc2ccc(Cc3cnc(N)nc3N)cc2OC)cc1  remaining signal (cell-free assay; 0.5 µM): 105%
O=C(N[C@H]1CCCCC/C=C\C2C[C@@]2(C(=O)O)NC(=O)[C@@H]2C[C@@H](Oc3ccncc3)CN2C1=O)OC1CCCC1 (some centres unmarked)  remaining binding (cell-free assay; competition with immobilised ligand; 1 µM): 93%
COc1cc2nccc(Oc3ccc(NC(=O)c4c5n(n(-c6ccc(F)cc6)c4=O)CCCC5)cc3)c2cc1OC  inhibition (enzyme activity; inhibitor; 0.1 µM): 47%
